Experimental data from different studies.
Each line is one published result; the experiments were not run side by side.

COc1ccc2nccc(N3CCc4c(cc(Cn5ccnc5)cc4-c4cn(C)nc4C(F)(F)F)C3=O)c2c1 — Cmax (male CD-1 mouse, plasma; oral, 10 mg/kg): 1150 ng/mL
NC(=O)c1cc(Oc2ccc(NC(=O)Nc3ccc(Cl)c(C(F)(F)F)c3)c(F)c2)cc[n+]1[O-] — Cmax (mouse, plasma; oral, 10 mg/kg, single dose): 22.9 ng/mL
CC(C)(C)c1cc(NC(=O)Nc2ccc(Oc3ccnc4[nH]c(=O)cnc34)cc2F)n(-c2ccccc2)n1 — Cmax (BALB/c mouse, plasma; intravenous, 2 mg/kg): 38100 nM
COc1nc(-c2cc(C)c(N[C@@H](C)c3c(F)cc(F)cc3F)nn2)ccc1-n1cnc(C)c1 — Cmax (male CD-1 mouse, plasma; intravenous, 1 mg/kg, single dose): 858 ng/mL
Cc1c2c(n(-c3ccc(Cl)cc3Cl)c1-c1ccc(OS(=O)(=O)CCC(F)(F)F)cc1)CCN(N1CCCCC1)C2=O — Cmax (mouse, plasma; oral, 6 µmol/kg, single dose): 480 nM
Cc1noc([C@H](Cc2c[nH]cn2)NC(=O)CN(CCCc2ccccc2)CC(=O)O)n1 — Cmax (male C57BL/6 mouse, plasma; intraperitoneal, 30 mg/kg): 5800 ng/mL
CNC(=O)c1cc(OC)cc2c(N3CCc4c(cc(Cn5ccnc5)cc4-c4cn(C)nc4C(F)(F)F)C3=O)ccnc12 — Cmax (male CD-1 mouse, plasma; oral, 50 mg/kg): 46100 ng/mL
CCc1ccc(Cc2cc([C@@H]3O[C@H](CO)[C@@H](O)[C@H](O)[C@H]3O)cc3c2CCC3)cc1 — Cmax (male C57BL/6 mouse, plasma; intravenous, 1 mg/kg): 1300 ng/mL
CN1CCN(C(=O)CN[C@@H]2C[C@H]2c2ccc(OCc3ccccc3)cc2)CC1 — Cmax (mouse, plasma; intraperitoneal, 10 mg/kg): 542 ng/mL
Cc1ccc2cncc(N3CCc4c(cc(Cn5ccnc5)cc4-c4cn(C)nc4C(F)(F)F)C3=O)c2c1 — Cmax (male CD-1 mouse, plasma; oral, 50 mg/kg): 6580 ng/mL
CC(C)Oc1c(NC(=O)c2ccc(NC(=O)[C@H](CC(N)=O)NC(=O)c3ccc(NC(=O)c4ccc(C#N)cc4)cc3)cc2)ccc(C(=O)Nc2ccc(C(=O)O)cc2)c1O — Cmax (male CD-1 mouse, plasma; subcutaneous, 5 mg/kg, single dose): 129 ng/mL
CC[C@H](C)[C@@H]1NC(=O)[C@@](C)(NC(=O)[C@H](CCCNC(=N)N)NC(=O)[C@H](CC(C)C)NC(=O)[C@@H](NC(=O)[C@H](CCC(N)=O)NC(=O)[C@H](CC(C)C)NC(C)=O)[C@@H](C)O)CCCC=CCCC[C@@](C)(C(=O)N[C@@H](CC(C)C)C(=O)N[C@@H](Cc2ccc3ccccc3c2)C(N)=O)NC(=O)[C@H](CCCNC(=N)N)NC(=O)[C@H](CCC(N)=O)NC1=O — Cmax (male BALB/c mouse, plasma; intravenous, 10 mg/kg): 86000 nM
NS(=O)(=O)c1ccc(-c2cc(Nc3ccc(OC(F)(F)F)cc3)ncn2)cc1 — Cmax (male BALB/c mouse, plasma; oral, 20 mg/kg): 2000 ng/mL
CCc1cc(C(=O)NC)c2nccc(N3CCc4c(cc(Cn5ccnc5)cc4-c4cn(C)nc4C(F)(F)F)C3=O)c2c1 — Cmax (male CD-1 mouse, plasma; oral, 150 mg/kg): 131000 ng/mL
CN1C(=O)c2ccccc2[S@+]([O-])c2ccc(C(=O)NCCc3cccs3)cc21 — Cmax (male C57BL/6 mouse, brain; intraperitoneal, 30 mg/kg, single dose): 1720 ng/g
O=C(CCCCCC(=O)NN=Cc1ccc(-c2ccccc2)cc1)NO — Cmax (C57BL/6 mouse, brain; intraperitoneal, 25 mg/kg, single dose): 60 nM
FC(F)(F)Oc1ccc(Nc2cc(-c3cn[nH]c3)ncn2)cc1 — Cmax (male BALB/c mouse, plasma; oral, 20 mg/kg): 3400 ng/mL
CC(C)(O)c1cn(-c2ccc(-c3cc(F)c(CO)c(S(C)(=O)=O)c3)cc2)c(C(C)(C)c2cccc(F)c2Cl)n1 — Cmax (male C57BL/6 mouse, serum; oral, 10 mg/kg): 1900 nM
CNCCN(C)c1cc(C#N)cc(CCc2cc(C)cc(N)n2)c1 — Cmax (male BALB/c mouse, brain; oral, 10 mg/kg): 39.3 ng/g
Cc1c(C(=O)NN2CCCCC2)nn(-c2ccc(Cl)cc2Cl)c1-c1ccc(Cl)cc1 — Cmax (mouse, plasma; oral, 20 µmol/kg, single dose): 1050 nM
COc1ccc([C@@]23Oc4cc(OC)cc(OC)c4[C@]2(O)[C@H](O)[C@H](C(=O)N(C)C)[C@H]3c2ccccc2)cc1 — Cmax (mouse, plasma; intraperitoneal, 5 mg/kg): ~4000 nM
Cc1ccc(NC(=O)c2ccc(CN3CCN(C)CC3)cc2)cc1Nc1nccc(-c2cncc(-c3oncc3C)c2)n1 — Cmax (male C57BL/6 mouse, plasma; oral, 100 mg/kg/day): 5060 ng/mL
COc1nc(-c2cc(C)c(N[C@@H](C)c3ccc(F)cc3)nn2)ccc1-n1cnc(C)c1 — Cmax (male CD-1 mouse, plasma; oral, 5 mg/kg, single dose): 1530 ng/mL
CSc1cc(Oc2ccnc3[nH]c(=O)cnc23)ccc1NC(=O)Nc1cc(C(C)(C)C)nn1-c1ccccc1 — Cmax (BALB/c mouse, plasma; intravenous, 2 mg/kg): 29800 nM
COc1nc(-c2cc(C)c(N[C@@H](C)c3cc(F)cc(F)c3)nn2)ccc1-n1cnc(C)c1 — Cmax (male CD-1 mouse, plasma; oral, 5 mg/kg, single dose): 1180 ng/mL
CS(=O)(=O)CCNCc1ccc(-c2ccc3ncnc(Nc4ccc(OCc5cccc(F)c5)c(Cl)c4)c3c2)o1 — Cmax (nude mouse, plasma; oral, 200 mg/kg, single dose): 16600 ng/mL
CCOc1ccc(Cc2cc([C@@H]3O[C@H](CO)[C@@H](O)[C@H](O)[C@H]3O)ccc2Cl)cc1 — Cmax (male C57BL/6 mouse, plasma; intravenous, 1 mg/kg): 1170 ng/mL
COc1ccc(C(O)COc2ccc(-c3csc(-c4ccc(OCC(O)c5ccc(OC)c(OC)c5)cc4)n3)cc2)cc1OC (centres unmarked) — Cmax (C57BL/6 mouse, plasma; oral, 10 mg/kg): 1760 ng/mL
COc1cc2c(Nc3ccc(Cl)c(Cl)c3F)ncnc2cc1OC[C@@H]1C[C@@H]2CN(C)C[C@@H]2C1 — Cmax (FVB mouse, plasma; oral, 70 mg/kg, single dose): 3780 ng/mL
Cc1nc(-c2cnc(NC(C)C)n(C)c2=O)ccc1Oc1ccnc(-c2cnn(C)c2)c1 — Cmax (female mouse, plasma; oral, 30 mg/kg, single dose): 9350 ng/mL
OC[C@H]1O[C@@H](c2ccc(Cl)c(Cc3ccc(O[C@H]4CCOC4)cc3)c2)[C@H](O)[C@@H](O)[C@@H]1O — Cmax (CD-1 mouse, plasma; intravenous, 5 mg/kg): 4920 ng/mL
CCN1CCN(Cc2cc(NC(=O)c3ccc(C)c(-c4ccc5nc(NC(=O)C6CC6)cn5n4)c3)cc(C(F)(F)F)c2)CC1 — Cmax (Swiss mouse, plasma; intraperitoneal, 3 mg/kg): 340 ng/mL
COc1cc(C(=O)N2CCC(N3CCN(C)CC3)CC2)ccc1Nc1ncc2c(n1)N(C)c1ccccc1C(=O)N2C — Cmax (mouse, plasma; oral, 10 mg/kg): 1620 ng/mL
CC(C)(O)c1cn(-c2ccc(-c3cc(F)c(CO)c(S(C)(=O)=O)c3)cc2F)c(C(C)(C)c2c(Cl)cccc2Cl)n1 — Cmax (male C57BL/6 mouse, serum; oral, 10 mg/kg): 710 nM
COC(=O)CN(CCCc1ccccc1)CC(=O)N[C@@H](Cc1c[nH]cn1)c1nc(C)no1 — Cmax (male C57BL/6 mouse, plasma; intraperitoneal, 30 mg/kg): 1000 ng/mL
Cn1cnc2c(F)c(Nc3ccc(Br)cc3Cl)c(C(=O)NOCCO)cc21 — Cmax (nude mouse, liver; oral, 10 mg/kg, single dose, tumour-bearing): 1440 ng/g
CC(=O)O[C@H]1C(=O)[C@@]2(C)[C@H]([C@H](OC(=O)c3ccccc3)[C@]3(O)C[C@H](OC(=O)[C@H](O)[C@@H](NC(=O)c4ccccc4)c4ccccc4)C(C)=C1C3(C)C)[C@]1(OC(C)=O)CO[C@@H]1C[C@@H]2O — Cmax (SCID mouse, plasma; intraperitoneal, 10 mg/kg, single dose): 2100 ng/mL
CC(C)(C)c1ccc(O)c(CN(Cc2cc(C(C)(C)C)ccc2O)C2CCC(NC(N)=O)CC2)c1 (centres unmarked) — Cmax (male C57BL/6 mouse, plasma; intraperitoneal, 10 mg/kg, single dose): 2240 ng/mL
Cc1ncsc1-c1ccc(CNC(=O)[C@@H]2C[C@@H](O)CN2C(=O)[C@@H](NC(=O)CCCCCCCCCC(=O)N2CCN(CC[C@H](NC(=O)C3(N)CCN(c4ncnc5[nH]ccc45)CC3)c3ccc(Cl)cc3)CC2)C(C)(C)C)cc1 — Cmax (mouse, plasma; intraperitoneal, 75 mg/kg, single dose): 10000 nM
NC[C@@H]1O[C@H](O[C@H]2[C@@H](O)[C@H](O[C@@H]3[C@@H](O)[C@H](N)C[C@H](N)[C@H]3O[C@H]3O[C@H](CO)[C@@H](O)[C@H](O)[C@H]3N)O[C@@H]2CO)[C@H](N)[C@@H](O)[C@@H]1O — Cmax (male BALB/c mouse, plasma; oral, 500 mg/kg): 690 ng/mL
CCc1cc(OC)c2nccc(N3CCc4c(cc(Cn5ccnc5)cc4-c4cn(C)nc4C(F)(F)F)C3=O)c2c1 — Cmax (male CD-1 mouse, plasma; oral, 50 mg/kg): 29000 ng/mL
CN1CCC[C@H](CN2c3ccccc3Sc3ccccc32)C1.Cl — Cmax (mouse, plasma; oral, 64 mg/kg, single dose): 1180 ng/mL
Cc1c(C(=O)NN2CCCCC2)nc(-c2ccc(Cl)cc2Cl)n1-c1ccc(OS(=O)(=O)CCC(F)(F)F)cc1 — Cmax (mouse, plasma; oral, 20 µmol/kg, single dose): 1200 nM
Cc1nc2ccc(F)cc2n1-c1nc(N)c(F)c(Nc2ccc(C(F)(F)F)cc2)n1 — Cmax (nude mouse, plasma; oral, 10 mg/kg): 1160 ng/mL
CNC(=O)c1cc(Oc2ccc(NC(=O)Nc3ccc(Cl)c(C(F)(F)F)c3)c(F)c2)cc[n+]1[O-] — Cmax (mouse, plasma; oral, 10 mg/kg, single dose): 360 ng/mL
C=CC(=O)N1CC2CC(n3nc(-c4ccc(C(=O)Nc5ccccn5)cc4)c4c(N)ncnc43)CC2C1 (centres unmarked) — Cmax (SCID mouse, plasma; oral, 3 mg/kg): 703 ng/mL
Cc1cc(Nc2ccc(S(F)(F)(F)(F)F)cc2)n2ncnc2n1 — Cmax (male Swiss mouse, plasma; oral, 100 mg/kg, single dose): 59000 nM
